Assay [1] deals with Candida albicans. Put plainly: Antifungal activity against Candida albicans after 24 hrs. It is filed as functional. In short, it runs like this:
(§1)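 Broth microdilution in RPMI-1640; each well held 240 µL medium, 10 µL inoculum (prepared per NCCLS guidelines) and 50 µL of test solution in 50% MeOH. The test solution was a 2-fold series from a 92 µg/mL stock, 4.6 down to 0.14 µg per 50 µL. A drug-free well served as control. Incubation at 35 °C, 24 h for C. albicans and 48 h for A. fumigatus. Growth was read as OD595. MIC was the highest dilution well free from growth. Run in triplicate.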

In assay [2] the test system is Aspergillus fumigatus. The experiment in a line: Antifungal activity against Aspergillus fumigatus after 48 hrs. It is filed as functional. In short, it runs like this: as §1
Assay [3] has as its system Aspergillus fumigatus. The experiment in a line: Antifungal activity against Aspergillus fumigatus at 10 ug by disk diffusion assay. The format is functional, organism-based. The essentials: (§2)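 Disk diffusion on malt agar plates; each disk carried 10 µg in 30 µL of 50% MeOH.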
In general terms: In agar diffusion tests the substance spreads into inoculated agar from a disc or well.

The subject of a further assay is Aspergillus niger. The experiment in a line: Antifungal activity against Aspergillus niger at 10 ug by disk diffusion assay. The format is functional, organism-based. In short, it runs like this: as §2
A further assay concerns Ustilago maydis. The experiment in a line: Antifungal activity against Ustilago maydis at 10 ug by disk diffusion assay. The format is functional, organism-based. As to conditions: Mycosarcoma maydis. The essentials:
as §2

The subject of another assay is Penicillium sp. Put plainly: Antifungal activity against Penicillium sp. at 10 ug by disk diffusion assay. The format is functional, organism-based. The essentials:
as §2

The next assay has as its system Fusarium sambucinum. The experiment in a line: Antifungal activity against Fusarium sambucinum at 10 ug by disk diffusion assay. The format is functional, organism-based. The essentials:
as §2

A further assay concerns Bacillus subtilis. The experiment in a line: Antimicrobial activity against Bacillus subtilis at 10 ug by disk diffusion assay. The format is functional, organism-based. In short, it runs like this: (§3)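 Disk diffusion on LB-agar plates; each disk carried 10 µg in 30 µL of 50% MeOH.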
A further assay has as its system Escherichia coli. Put plainly: Antimicrobial activity against Escherichia coli at 10 ug by disk diffusion assay. The format is functional, organism-based. The essentials:
as §3

In another assay the test system is Streptomyces. Put plainly: Antimicrobial activity against Streptomyces versicolor at 10 ug by disk diffusion assay. The format is functional, organism-based. In short, it runs like this:
as §3

The test system of assay [4] is Candida albicans. Put plainly: Antifungal activity against Candida albicans at 10 ug by disk diffusion assay. The format is functional, organism-based. In short, it runs like this:
as §2

The subject of a further assay is Nakaseomyces glabratus. Put plainly: Antifungal activity against Candida glabrata at 10 ug by disk diffusion assay. The format is functional, organism-based. In short, it runs like this:
as §2

The structures appear in SMILES notation. ≈ marks a conversion by molar mass, not a printed value. Calls of active or inactive are those of the source. The rule behind the calls is not given here. Positions of bridges follow the written chain, without caps; N, C: chain ends. Non-standard residues stand in square brackets, D forms with d. Residues, ends and D or L forms follow the SMILES beside them. *: point of attachment. X2 = OC[C@H]1O[C@@H](*)[C@@H](O)[C@@H](O)[C@@H]1O; NMeT = CN[C@H](C(=O)O)[C@@H](C)O; X1 = CCCCCCCCCCCC(O)C(O)C(=O)*; Dhb = C/C=C(\N)C(=O)O

On to `C/C=C1\NC(=O)[C@H](Cc2ccc(O)cc2)NC(=O)[C@H]([C@@H](C)O)NC(=O)[C@@H](NC(=O)[C@@H](NC(=O)C(O)C(O)CCCCCCCCCCC)[C@@H](C)O)[C@@H](C)OC(=O)[C@H](CCC(N)=O)NC(=O)[C@H]([C@@H](C)O[C@@H]2O[C@H](CO)[C@@H](O)[C@H](O)[C@@H]2O)N(C)C(=O)CNC(=O)[C@H](CCC(N)=O)NC1=O` (some centres not stated) [HASSALLIDIN A] (X1-TTTY[Dhb]QG[NMeT](X2)Q; ester 2-C), for which the MIC in the assay with Candida albicans [1] and against Aspergillus fumigatus [2] was 4.8 µg/mL (≈ 3.47 µM) in each case. Also, the outcome in the assay on Aspergillus fumigatus [3], in the assay on Aspergillus niger, with Ustilago maydis, in the assay on Penicillium sp., with Fusarium sambucinum and with Candida albicans [4] was Active. In the assay on Nakaseomyces glabratus, the result was Active. For the same compound, the outcome in the assay with Bacillus subtilis, in the assay with Escherichia coli and in the assay with Streptomyces was inactive.

The record behind these values is ChEMBL document CHEMBL1158756, “Hassallidin A, a glycosylated lipopeptide with antifungal activity from the cyanobacterium Hassallia sp” (2005).
